Experimental data as given in publication PMC6039304 (International Journal for Parasitology: Drugs and Drug …, 2018).
Where two headings read alike, the source gives them in different places.

How the values were obtained:
intracellular L.infantum = format: cell-based, Leishmania infantum; details: for IC50: read-out: Intracellular amastigotes IC50
Method in brief: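 THP-1 cells were differentiated with 1 μM retinoic acid for 72 h, then infected overnight at 1:4 cell:parasite. Infected cells were purified on Histopaque 1077 (1300g, 20 min) and exposed 24 h (37 °C, 5% CO2) to serial dilutions. Infection was scored by counting % infected cells in Giemsa-stained cytospins. For combinations, peptaibol was held at 5 or 2 μM while alkylphosphocholine was varied (15–0.2 or 25–0.2 μM). CI came from linear isoboles; SI = CC50/intracellular IC50.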

[1] = system: L. infantum promastigotes; test: antileishmanial activity in promastigote cultures; format: cell-based, Leishmania infantum; details: read-out: Promastigotes IC50, 24 h
Method in brief: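 The L. infantum field strain came from an infected dog spleen and was grown at 26 °C in RPMI with 10% heat-inactivated FBS and 2% penicillin/streptomycin. Promastigotes at 10^6/ml were incubated with serial dilutions of test compound for 24 h at 26 °C. Cells were then resuspended in PBS, stained with 12 μM propidium iodide and analysed by flow cytometry. IC50 is the concentration killing 50% of parasites.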

THP-1 monocytes = test: cytotoxicity in THP-1 monocytes; format: cell-based, human; details: for CC50: read-out: Cytotoxicity CC50, THP-1 monocytes
Method in brief: (§1)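 THP-1 monocytes, maintained at 37 °C and 5% CO2 in RPMI with FBS and antibiotics, were seeded at 10^6/ml. They were incubated 24 h with serial dilutions of test compounds or combinations, resuspended in PBS, stained with 12 μM propidium iodide and counted by flow cytometry. CC50 is the concentration giving 50% of maximum cytotoxicity. Single-point combination tests used the alkylphosphocholine at 15 or 25 μM with peptaibol at 5 or 2 μM.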

human RBCs = test: hemolytic potential on red blood cells; format: cell-based; details: for % hemolysis: at 100 μM of each compound; for HC50 fold higher than that of HePC / Hemolysis HC50: human RBCs; for Hemolysis HC50: 1 h, 37 °C, 50% of maximum hemolysis with water
Method in brief: (§2)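 EDTA-anticoagulated blood from healthy volunteers was spun at 900 g for 10 min and the red cells washed three times in PBS. Cells were mixed 1:1 (v/v) with serial dilutions of test compound prepared in PBS, incubated 1 h at 37 °C, and centrifuged. Supernatant absorbance was read at 550 nm, with water-lysed cells as 100% hemolysis. HC50 was derived as for IC50. Combinations used the alkylphosphocholine at 15 or 25 μM plus peptaibol at 5 or 2 μM.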

[2] = system: L. infantum promastigotes; test: ROS production in promastigotes; format: cell-based, Leishmania infantum; details: compounds at IC50; 1 h, 3 h, 6 h
[3] = system: L. infantum promastigotes; test: mitochondrial membrane polarization in promastigotes; format: cell-based, Leishmania infantum; details: for ΔΨm dissipation: at 6 h, relative to control, compound alone
Method in brief: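 Promastigotes (5 × 10^5/ml) were treated with test compounds or combinations at their IC50 values for 1, 3 or 6 h, then stained with 0.1 μM MitoTracker Red CMXRos for 30 min. Flow cytometry (488 nm laser, ≥10^4 cells, debris and autofluorescence excluded) scored the % of cells fluorescing above 10^2 (log scale) at 630 nm, relative to untreated control. Data came from at least 3 experiments.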

[4] = cytotoxicity in THP-1 monocytes; format: cell-based, human; details: human, THP-1 monocytes
Method in brief: as §1

[5] = hemolytic potential on red blood cells; format: cell-based, human; details: human, red blood cells from EDTA-preserved peripheral blood
Method in brief: as §2

[6] = system: L. infantum promastigotes; test: viability of promastigotes at early stages of treatment; format: cell-based, Leishmania infantum; details: 6 h, compound at IC50
Method in brief: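 Promastigotes (5 × 10^5/ml) were incubated 6 h with test compounds or combinations at their IC50 values. Propidium iodide was added at 12 μM and samples were run immediately by flow cytometry (≥10^4 cells). The value is % PI-stained promastigotes relative to control, mean ± SEM of at least 3 experiments.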

[7] = system: L. infantum promastigotes; test: morphological changes in promastigotes; format: cell-based, Leishmania infantum; details: 6 h, 26 °C, at IC50; scanning electron microscopy
[8] = in humans; cited from earlier work
trypanosomiasis = details: mouse model; ref Kumar et al., 1991; cited from earlier work
[9] = single compound, intracellular amastigote in THP-1 monocytes, 24 h

| IC50 (intracellular L.infantum; [9]) [µM] | IC50 ([1]; 26 °C) [µM] | Compound | CC50 (THP-1 monocytes; 24 h) [µM] | % hemolysis (human RBCs) [%] | HC50 fold higher than that of HePC (human RBCs) [fold] | Hemolysis HC50 (human RBCs) [µM] | ROS production in promastigotes [2] | ΔΨm dissipation [3] [%] | morphological alterations of promastigotes [7] | also measured |
| --- | --- | --- | --- | --- | --- | --- | --- | --- | --- | --- |
| 7.6 ± 1.2 | 8.2 ± 0.1 | suzukacillin A [SZ] | 22.5 ± 3.2 | 96.6 | 1.7 | 66.9 ± 2.2 | moderate levels of ROS | 30 |  |  |
|  |  | CCCCCCCCCCCCCCCCOP(=O)([O-])OCC[N+](C)(C)C [HePC, hexadecylphosphocholine, reference compound] |  |  |  | 38.3 ± 2.8 | low levels of ROS |  | did not seem to affect noticeably the morphology | IC50 (intracellular L.infantum; Leishmania infantum, THP-1, 24 h): 1.8 ± 0.5 µM; Selectivity Index (SI), CC50/IC50 against the intracellular form (intracellular L.infantum; THP-1 CC50 / intracellular amastigote IC50): 15.8; IC50 ([1]; Leishmania infantum): 8.2 ± 0.7 µM; CC50 at 24 h [4]: 28.6 ± 2.5 µM; % PI-stained THP-1 cells (THP-1 monocytes; 15 μM HePC or 25 μM TC52, alone or combined with 5 μM AAM or 2 μM SZ, 24 h): 27.6%; hemolysis at 1 h, 100 µM [5]: 96.1%; mitochondrial transmembrane potential (MitoTracker retention) ([3]; compounds at IC50, 1 h, 3 h, 6 h): significantly induce accumulation of MitoTracker above the control levels; PI-stained promastigotes [6]: 5.5%; half-life [8]: 100 to 200 h |
| 7.5 ± 0.2 | 8.7 ± 0.1 | antiamoebin [AAM] | 40.3 ± 3.2 | 52.9 | 2.5 | 94.6 ± 2.6 | moderate levels of ROS | 75 | caused damage to the plasma membrane and altered flagellar morphology | fold less cytotoxic than HePC (THP-1 monocytes; THP-1 CC50 ratio): 1.4 fold; fold less cytotoxic than SZ (THP-1 monocytes; THP-1 CC50 ratio): about 1.8 fold; trypanocidal activity (trypanosomiasis): exhibits trypanocidal activity |
